Source: PubChem (several laboratories)
UBC13 inh: blocks human UBC13 polyubiquitin chain formation; hit rate 0.47% among 330,000; AID 485273; inhibition, % at 20 µM; TR-FRET; in the data active = inhibition above about 45%, passing the limit was not always enough; inconclusive = no clear call, values can overlap the other calls
Target sequence (P61088 whole entry, looked up): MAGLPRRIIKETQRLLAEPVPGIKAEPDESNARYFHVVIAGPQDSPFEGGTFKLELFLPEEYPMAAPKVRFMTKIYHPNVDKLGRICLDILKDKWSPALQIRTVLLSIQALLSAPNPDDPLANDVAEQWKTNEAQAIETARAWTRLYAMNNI
Apaf-1 inh: inhibitors of human Apaf-1 apoptosome; inhibition, % at 20 µM; O14727; reconstituted apoptosome caspase-3 activity, DEVD-Rh110 fluorescence; AID 489030; hit rate 0.71% among 330,000; active = inhibition of at least 40% at 20 µM
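Material: reconstituted apoptosome with Apaf-1, cytochrome c, caspase-9, procaspase-3, dATP; medium: pH 7.5 Hepes buffer with CHAPS, BSA, DTT; also added: cytochrome c and DEVD-Rh110 substrate; timing: 30 min plus 50 min, RT; signal: Rh110 fluorescence intensity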
EBNA-1 inhibitor: blocks EBNA-1 binding to DNA; inhibition, % at 14.8 µM; AID 1950; EBNA-1 DNA binding, fluorescence polarization; hit rate 0.34% among 300,000; in the data active = inhibition above about 28%
ZTA counter: ZTA (EBV) inhibition in EBNA-1 counter-screen. P03206. AID 2234. inhibition, % at 11 µM. ZTA-DNA binding, fluorescence polarization. hit rate 0.15% among 320,000; in the data active = inhibition above about 33%
Target sequence (P03206 whole entry, looked up): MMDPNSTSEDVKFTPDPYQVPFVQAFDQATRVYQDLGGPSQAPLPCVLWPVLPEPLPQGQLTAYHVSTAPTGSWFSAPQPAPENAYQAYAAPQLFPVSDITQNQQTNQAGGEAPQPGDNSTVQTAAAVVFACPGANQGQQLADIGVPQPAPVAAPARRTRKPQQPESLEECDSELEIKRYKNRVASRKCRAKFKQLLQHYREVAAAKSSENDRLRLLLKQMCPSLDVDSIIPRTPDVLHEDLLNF
M18AAP inhibitor: PfM18AAP enzyme inhibition; hit rate 1.2% among 290,000; inhibition, % at 7.35 µM; AID 1822; recombinant PfM18AAP, H-Glu-NHMec fluorogenic cleavage;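 active = inhibition above the campaign mean inhibition over all tested compounds plus 3 SD, cut at about 28% in these data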
PfG6PD inh: PfG6PD (Plasmodium falciparum) enzyme inhibition; PfGluPho enzyme, NADPH resazurin-diaphorase fluorescence; inhibition, % at 20 µM; hit rate 0.78% among 350,000;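 active = inhibition reaching at least a set limit at 20 µM in the primary screen, cut at about 59% in these data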
PfG6PD confirm: confirmation of Plasmodium falciparum G6PD inhibitors; shares compounds with PfG6PD inh; recombinant PfGluPho, NADPH-diaphorase-resazurin fluorescence; inhibition, % at 20 µM; hit rate 34% among 2,400; AID 504753;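 active = inhibition of at least 50% at 20 µM in any single replicate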
Diaph ctr 10uM: counter-screen for P. falciparum G6PD inhibitors: diaphorase inhibitors, oxidizers; diaphorase-coupled resazurin reduction, fluorescence, NADPH 10 uM; inhibition, % at 20 µM; hit rate 39% among 820; shares compounds with PfG6PD inh; AID 504862;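 active = average inhibition reaching 50% or more with the compound at 20 µM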;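 also: resorufin red fluorescence formed as diaphorase reduces resazurin using NADPH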
Diaph ctr 30uM: counter-screen for P. falciparum G6PD inhibitors: diaphorase inhibitors, oxidizers; shares compounds with PfG6PD inh; Diaphorase/resazurin coupled assay, resorufin fluorescence, 30 uM NADPH; inhibition, % at 20 µM; hit rate 29% among 820; AID 504863;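 active = inhibition averaging 50% or more, tested at 20 µM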
A number is an active result. Hits are enriched below; roughly 2.9% of the tested compounds scored in any of these assays.

How did O=C(/C=C1\C(=O)Nc2ccccc21)/C=C1\C(=O)Nc2ccccc21 do in these assays?
M18AAP inhibitor: inactive; PfG6PD inh: 81; PfG6PD confirm: inactive

Results for CCOc1cc(NC(=S)NCC2CCCO2)c(OCC)cc1NC(=O)c1cccc(C)c1 (stereo unspecified) ?
UBC13 inh: inactive; Apaf-1 inh: inactive; EBNA-1 inhibitor: inactive; ZTA counter: inactive; M18AAP inhibitor: inactive; PfG6PD inh: inactive

Results for CC1CC(=O)N(CC(=O)Nc2ccc(Br)cc2)c2ccccc2S1(=O)=O (stereo unspecified) ?
UBC13 inh: inactive; Apaf-1 inh: inactive; EBNA-1 inhibitor: inactive; ZTA counter: inactive; M18AAP inhibitor: inactive; PfG6PD inh: inactive

Results for CN(CC(=O)Nc1ccc(Cl)c(Cl)c1)C(=O)C1CCC1 ?
UBC13 inh: inactive; Apaf-1 inh: inactive; PfG6PD inh: 75.1; PfG6PD confirm: inactive

How did CC(=O)c1cccc(NC(=O)Nc2ccc3c(c2)OCO3)c1 do in these assays?
UBC13 inh: inactive; Apaf-1 inh: inactive; M18AAP inhibitor: inactive; PfG6PD inh: inactive

Results for CN(C)Cc1cc(O)c(CN(C)C)cc1O ?
UBC13 inh: inactive; Apaf-1 inh: 65.3; EBNA-1 inhibitor: inactive; ZTA counter: inactive; M18AAP inhibitor: inactive; PfG6PD inh: 78.0; PfG6PD confirm: 88.0; Diaph ctr 10uM: inactive; Diaph ctr 30uM: inactive

How did COC(=O)c1ccc(Cl)c(NC(=O)CN(c2ccccc2)S(=O)(=O)c2ccc(OC)cc2)c1 do in these assays?
UBC13 inh: inactive; Apaf-1 inh: inactive; EBNA-1 inhibitor: inactive; ZTA counter: inactive; M18AAP inhibitor: inactive; PfG6PD inh: 76; PfG6PD confirm: inactive

How did CC1CCN(C(=S)c2ccccc2O)CC1 do in these assays?
UBC13 inh: inactive; Apaf-1 inh: inactive; EBNA-1 inhibitor: inactive; ZTA counter: inactive; M18AAP inhibitor: inactive; PfG6PD inh: 64; PfG6PD confirm: inactive

How did O=C(CCc1ccccc1)NCCc1nc2ccccc2[nH]1 do in these assays?
UBC13 inh: inactive; Apaf-1 inh: inactive; EBNA-1 inhibitor: inactive; ZTA counter: inactive; M18AAP inhibitor: inactive; PfG6PD inh: inactive

Results for CN(C)CCCNC(=O)c1ccccn1 ?
UBC13 inh: inactive; Apaf-1 inh: inactive; EBNA-1 inhibitor: inactive; ZTA counter: inactive; M18AAP inhibitor: inactive; PfG6PD inh: inactive

What do the screens show for `CCN(CC)C(=O)Cn1cc(C(=O)C(=O)NCCc2c[nH]c3ccccc23)c2ccccc21`?
UBC13 inh: inactive; Apaf-1 inh: inactive; EBNA-1 inhibitor: inactive; ZTA counter: inactive; M18AAP inhibitor: inactive; PfG6PD inh: inactive

What do the screens show for `Cc1ccc(Cc2c(-c3ccc(C)cc3)nc3ccc(Cl)cn23)cc1`?
PfG6PD inh: 77.1; PfG6PD confirm: inactive

What do the screens show for `CC(C)Cc1c2c([nH]c(=S)c1C#N)CCCC2`?
UBC13 inh: inconclusive; Apaf-1 inh: inactive; EBNA-1 inhibitor: inactive; ZTA counter: inactive; M18AAP inhibitor: inactive; PfG6PD inh: 69.7; PfG6PD confirm: inactive

What do the screens show for `CCOC(=O)N1CCN(C(=O)c2cc3c(s2)-c2ccccc2OC3)CC1`?
UBC13 inh: inactive; Apaf-1 inh: inactive; EBNA-1 inhibitor: inactive; ZTA counter: inactive; M18AAP inhibitor: inactive; PfG6PD inh: inactive

Results for N#Cc1c(-c2ccco2)c2c([nH]c1=S)CCCC2 ?
UBC13 inh: inconclusive; Apaf-1 inh: inactive; EBNA-1 inhibitor: inactive; ZTA counter: inactive; PfG6PD inh: 71; PfG6PD confirm: inactive

What do the screens show for `CCOc1ccc(OCCn2nnc3ccccc3c2=O)cc1`?
UBC13 inh: inactive; Apaf-1 inh: inactive; EBNA-1 inhibitor: inactive; ZTA counter: inactive; M18AAP inhibitor: inactive; PfG6PD inh: inactive

Results for O=C(NCc1ccccc1CN1CCCCC1)c1ccccc1N1CCCC1=O ?
UBC13 inh: inactive; Apaf-1 inh: inactive; ZTA counter: inactive; PfG6PD inh: inactive

Results for CN1C2CCC1CC(NC(=O)c1cc(S(=O)(=O)N(C)C)c(Cl)cc1Cl)C2 (stereo unspecified) ?
UBC13 inh: inactive; Apaf-1 inh: inactive; ZTA counter: inactive; PfG6PD inh: inactive

Results for Cc1[nH]c(=O)c(C#N)c2c1CCCC2 ?
UBC13 inh: inactive; Apaf-1 inh: inactive; EBNA-1 inhibitor: inactive; ZTA counter: inactive; M18AAP inhibitor: inactive; PfG6PD inh: inactive

How did Cc1cc(OCCn2nc(C(=O)O)c3ccccc3c2=O)ccc1C(C)C do in these assays?
UBC13 inh: inactive; Apaf-1 inh: inactive; M18AAP inhibitor: inactive; PfG6PD inh: 79; PfG6PD confirm: inactive

Results for CC(CCc1ccccc1)NC(=O)CN1CCN(c2ccc(O)cc2)CC1 (stereo unspecified) ?
UBC13 inh: inactive; Apaf-1 inh: inactive; EBNA-1 inhibitor: inactive; ZTA counter: inactive; M18AAP inhibitor: inactive; PfG6PD inh: 66; PfG6PD confirm: inactive

How did CCNc1cc2c(cc1O)CCC1C2CCC2(C)C(O)CCC12 (stereo unspecified) do in these assays?
PfG6PD inh: 80; PfG6PD confirm: 50; Diaph ctr 10uM: inactive; Diaph ctr 30uM: inactive

What do the screens show for `COc1ccc(C2C(Oc3ccccc3)C(=O)N2c2ccc(C)c(C)c2)cc1OC` (stereo unspecified)?
UBC13 inh: inactive; Apaf-1 inh: inactive; EBNA-1 inhibitor: inactive; ZTA counter: inactive; M18AAP inhibitor: inactive; PfG6PD inh: 81; PfG6PD confirm: inactive

What do the screens show for `CC(C)c1ccc(NC(=O)c2cccc(Br)c2)cc1`?
UBC13 inh: inactive; Apaf-1 inh: inactive; EBNA-1 inhibitor: inactive; ZTA counter: inactive; M18AAP inhibitor: inactive; PfG6PD inh: 68; PfG6PD confirm: inactive

What do the screens show for `C/C(=N\NC(=O)c1c(Cl)cnn1C)c1cccc(NC(=O)c2ccc(C)cc2)c1`?
UBC13 inh: inactive; Apaf-1 inh: inactive; EBNA-1 inhibitor: inactive; ZTA counter: inactive; M18AAP inhibitor: inactive; PfG6PD inh: inactive

What do the screens show for `COc1ccc(NC(=O)c2cc(-c3cccnc3)nc3ccc(C)cc23)cc1OC`?
M18AAP inhibitor: inactive; PfG6PD inh: inactive

Results for CN(C)S(=O)(=O)c1ccc(NC(=O)CCNC(=O)c2ccc([N+](=O)[O-])cc2)cc1 ?
UBC13 inh: inactive; Apaf-1 inh: inactive; EBNA-1 inhibitor: inactive; ZTA counter: inactive; M18AAP inhibitor: inactive; PfG6PD inh: inactive
